Bioassay records deposited in PubChem by Broad Institute.
Shown is part of a subset that was picked to be rich in hits.
A1 apoptosis 2: A1 inhibitors via caspase activation, primary screen, cell-based, luminescence, HTS, two replicates; MEF A1-2A-BIM cells, caspase-Glo luminescence, 3 h; percent of clofoctol response, DMSO zero; caspase activation, % (concentration not given with the values); 24,000 tested, under 10 active; AID 2465, 2010; in the data active = caspase activation above about 5.9%; inconclusive = no clear call, values can overlap the other calls; inactive = below about 2.2%
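Material: A1-2A-BIM-expressing MEF cells. Buffer or medium: RPMI-1640 plus 10% FBS. Incubation: cells settled overnight, compound exposure 3 h at 37 °C, 5% CO2. Signal: Caspase-Glo 3/7 luminescence, 1 h at room temperature.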
T cruzi HTS: inhibitors of intracellular Trypanosoma cruzi, primary screen, cell-based, plate reader, single point, set 2; 22,000 tested, 4.9% active; activity score (inhibition), % at 5.01 µM; AID 651903, 2012; intracellular Trypanosoma cruzi in host cells; in the data active = activity score above about 55%; inconclusive = no clear call, values can overlap the other calls;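 note: parasites and compound incubated about four days before reading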
INS-1E rescue: protection of INS-1E cells from cytokine death, primary screen, ATP luminescence, single point. INS-1E cytokine-induced death, 48 h; normalised: neutral wells 0, positive control 100. protection from cytokine-induced ATP loss, % at 10 µM. 20,000 tested, 0.1% active;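 active = mean replicate protection from cytokine-induced ATP loss at least 50% and at least 75% of replicates each reaching 50%; inconclusive = meets only one of the two criteria, mean or replicate share; inactive = fails both the mean and replicate share criteria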
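Material: INS-1E rat cells; Quantity: 8000 cells/well; Buffer or medium: phenol-red-free RPMI with 5% fetal bovine serum; Probe or stimulus: cytokine cocktail of IFN-γ, TNF-α and IL-1β; Compound dosing: single test concentration per compound, delivered by pin transfer; Incubation: 48 h co-treatment, 10 min post-lysis read; Signal: CellTiter-Glo luminescence.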
A number is an active result; - = inactive; ? = inconclusive; . = no result given.

SMILES | A1 apoptosis 2 | T cruzi HTS | INS-1E rescue
C[C@H](CO)N1C[C@H](C)[C@@H](CN(C)C(=O)Nc2ccc(F)cc2)Oc2ccc(NC(=O)c3ccncc3)cc2C1=O | - | - | .
C[C@H]1CN([C@@H](C)CO)C(=O)Cc2cc(NC(=O)Cc3cn(C)c4ccccc34)ccc2O[C@H]1CN(C)Cc1ccc(C(=O)Nc2ccccc2N)cc1 | . | 66.2 | -
Cn1cc(/C=N/NC(=O)CCCCCC(=O)NO)c2ccccc21 | - | . | .
COC(=O)CCCCCCC(=O)N/N=C/c1cc(Cl)cc(Cl)c1O | . | - | -
O=C(CCCCCCC(=O)N/N=C/c1ccc(Br)o1)NO | - | . | .
C[C@H](CO)N1C[C@H](C)[C@H](CN(C)Cc2ccc(Oc3ccccc3)cc2)Oc2ccc(NC(=O)Nc3ccc(F)cc3)cc2CC1=O | . | 62 | -
CCCCCCC/C=N/NC(=O)CCCCCCC(=O)OC | - | - | -
C[C@@H]1CN([C@@H](C)CO)C(=O)Cc2cc(NC(=O)Nc3ccc(F)cc3)ccc2O[C@H]1CN(C)Cc1ccc(Cl)c(Cl)c1 | - | . | .
C=CC[C@]1(C(=O)N(C)C)N=C(c2ccc(OCCCO)cc2)O[C@H]1c1ccccc1 | - | . | .
Cc1noc(C)c1NC(=O)Nc1cccc2c1O[C@@H](CN(C)S(C)(=O)=O)[C@H](C)CN([C@H](C)CO)C2=O | . | - | -
C[C@@H]1CN([C@H](C)CO)C(=O)c2cc(NS(=O)(=O)c3ccc(Cl)cc3)ccc2O[C@@H](C)CCCCO[C@H]1CN(C)C(=O)Nc1ccc(C(F)(F)F)cc1 | - | . | .
C[C@H](CO)N1C[C@H](C)[C@H](CN(C)S(=O)(=O)c2cccs2)Oc2ncc(C#Cc3ccccc3)cc2C1=O | - | 73 | .
C[C@@H]1CN([C@@H](C)CO)C(=O)c2cc(NC(=O)C3CC3)ccc2O[C@@H]1CN(C)CC1CC1 | - | - | -
C[C@@H]1CN([C@@H](C)CO)C(=O)Cc2cc(NC(=O)Nc3ccc(C(F)(F)F)cc3)ccc2O[C@H]1CN(C)CC1CC1 | - | . | .
COC(=O)CCCCCCC(=O)N/N=C/c1c(F)c(F)c(F)c(F)c1F | . | - | -
COCCCNC(=O)[C@]1(Cc2ccccc2N=[N+]=[N-])N=C(c2ccc(OCCCO)cc2)O[C@@H]1c1ccccc1 | - | . | .
O=C(O)CCCCCC(=O)N/N=C/c1ccoc1 | - | - | -
C[C@@H]1CCCCO[C@@H](CN(C)Cc2ccc(Cl)c(Cl)c2)[C@@H](C)CN([C@H](C)CO)C(=O)c2cc(NC(=O)Nc3ccc(F)cc3)ccc2O1 | . | 67 | -
C[C@H](CO)N1C[C@H](C)[C@H](CN(C)Cc2ccc(Cl)c(Cl)c2)Oc2ccc(NC(=O)Nc3ccc(C(F)(F)F)cc3)cc2CC1=O | . | 63 | -
C[C@H](CO)N1C[C@H](C)[C@H](CN(C)C(=O)Nc2ccccc2)Oc2ccc(NC(=O)Nc3ccc(C(F)(F)F)cc3)cc2C1=O | - | - | -
C[C@@H]1CN([C@@H](C)CO)C(=O)c2cccc(NC(=O)CCCCCC(=O)Nc3ccccc3N)c2O[C@H]1CN(C)CC1CC1 | . | 60 | -
C[C@@H]1CN([C@@H](C)CO)C(=O)Cc2cc(NC(=O)Cc3cn(C)c4ccccc34)ccc2O[C@@H]1CN(C)Cc1ccc(C(=O)Nc2ccccc2N)cc1 | - | . | .
C[C@H]1CCCCO[C@@H](CN(C)C(=O)NC2CCCCC2)[C@@H](C)CN([C@@H](C)CO)C(=O)c2cc(NC(=O)c3ccccc3)ccc2O1 | - | . | .
C[C@H]1CN([C@@H](C)CO)C(=O)c2cccc(NC(=O)Nc3ccc(C(F)(F)F)cc3)c2O[C@H]1CN(C)S(=O)(=O)c1cccs1 | - | - | -
C[C@@H]1CN([C@H](C)CO)C(=O)c2cccc(NC(=O)C3CCCCC3)c2O[C@H]1CN(C)Cc1ccc(C(F)(F)F)cc1 | . | 78 | -
SMILES | A1 apoptosis 2 | T cruzi HTS | INS-1E rescue
C[C@H]1CN([C@@H](C)CO)C(=O)c2cccc(NC(=O)c3nc4ccccc4s3)c2O[C@H]1CN(C)S(=O)(=O)c1ccc(F)cc1 | . | 74 | -
C[C@@H]1CN([C@H](C)CO)C(=O)Cc2cc(NC(=O)Nc3ccc4c(c3)OCO4)ccc2O[C@@H]1CN(C)Cc1ccc(Oc2ccccc2)cc1 | . | 73 | -
C[C@H]1CN([C@@H](C)CO)C(=O)c2cccc(NC(=O)Nc3ccc(F)cc3)c2O[C@@H]1CN(C)Cc1ccc(C(F)(F)F)cc1 | - | - | -
C[C@H]1CN([C@@H](C)CO)C(=O)c2cccc(NC(=O)c3nc4ccccc4s3)c2O[C@H]1CN(C)S(=O)(=O)c1cccs1 | - | - | -
CN(C)c1ccc(/C=N/NC(=O)CCCCC(=O)NO)cc1 | - | - | -
COc1ccc(S(=O)(=O)Nc2ccc3c(c2)C(=O)N([C@@H](C)CO)C[C@H](C)[C@@H](CN(C)S(=O)(=O)c2cn(C)cn2)OCCCC[C@H](C)O3)cc1 | - | . | .
COC(=O)CCCCCCC(=O)N/N=C/c1ccccc1Cl | . | - | -
C[C@@H]1CN([C@H](C)CO)C(=O)Cc2cc(NC(=O)CCCCCC(=O)Nc3ccccc3N)ccc2O[C@@H]1CN(C)C(=O)Nc1cccc2ccccc12 | - | - | -
C[C@@H]1CN([C@@H](C)CO)C(=O)c2cc(NC(=O)Nc3ccc(C(F)(F)F)cc3)ccc2O[C@H]1CN(C)CC1CCCCC1 | - | - | -
C[C@@H]1CN([C@@H](C)CO)C(=O)c2cccc(NC(=O)Nc3ccc(C(F)(F)F)cc3)c2O[C@H]1CN(C)S(=O)(=O)c1cccs1 | - | 79 | -
O=C(CCCCCCC(=O)N/N=C/c1ccc(CO)o1)NO | . | - | 52
C[C@@H]1CCCCO[C@H](CN(C)Cc2ccc(Cl)c(Cl)c2)[C@@H](C)CN([C@@H](C)CO)C(=O)c2cc(NC(=O)c3ccccc3)ccc2O1 | - | . | .
COc1ccc(NC(=O)N(C)C[C@H]2Oc3c(NS(=O)(=O)c4ccccc4)cccc3C(=O)N([C@@H](C)CO)C[C@@H]2C)cc1 | - | - | -
COc1ccc(S(=O)(=O)Nc2ccc3c(c2)CC(=O)N([C@H](C)CO)C[C@@H](C)[C@H](CN(C)S(=O)(=O)c2ccc(Cl)cc2)O3)cc1 | . | - | -
C[C@H]1CN([C@@H](C)CO)C(=O)Cc2cc(NS(=O)(=O)c3ccc(Cl)cc3)ccc2O[C@H]1CN(C)S(=O)(=O)c1ccccc1 | . | - | -
C[C@@H]1CN([C@@H](C)CO)C(=O)c2cccc(NC(=O)NC3CCCCC3)c2O[C@H]1CN(C)Cc1ccc(Cl)c(Cl)c1 | . | 62 | -
